Results taken from ChEMBL document CHEMBL5154773, “Development of Sulfamoylated 4-(1-Phenyl-1H-1,2,3-triazol-4-yl)phenol Derivatives as Potent Steroid Sulfatase Inhibitors for Efficient Treatment of Breast Cancer” (J Med Chem, 2022).
Active and inactive are the calls of the source. The rule behind the calls is not given here.

How the values were obtained:
[1] = Toxicity in BALB/c mouse allografted with mouse 67NR cells assessed as increase in monocyte count at 50 mg/kg, po for 5 days a week; format: organism-based; details: in vivo, 168 h, time 1 weeks
[2] = Toxicity in BALB/c mouse assessed as change in feces consistency at 50 mg/kg, po for 5 days a week for 2 weeks; format: organism-based; details: in vivo, 336 h
Method in brief: (§1)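 Female BALB/c mice, three per dose, received oral doses of 10 mg/kg/day, 5 days a week for 2 weeks. Later mice received 20 or 50 mg/kg. Body weight and general health, including feces, were followed. After cervical dislocation, liver, kidney and spleen were weighed, and liver, kidneys, intestines and spleen were assessed macroscopically.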

[3] = Toxicity in BALB/c mouse assessed as macroscopic changes in kidneys at 10 to 50 mg/kg, po for 5 days a week for 2 weeks; format: organism-based; details: in vivo, 336 h, dose 10-50 mg/kg; method in brief: as §1
[4] = Toxicity in BALB/c mouse allografted with mouse 67NR cells assessed as increase in aspartate aminotransferase levels in plasma at 50 mg/kg, po for 5 days a week; format: organism-based; details: in vivo, 168 h, time 1 weeks
[5] = Toxicity in BALB/c mouse assessed as toxic effects at 10 to 50 mg/kg, po for 5 days a week for 2 weeks; format: organism-based; details: in vivo, 336 h, dose 10-50 mg/kg; method in brief: as §1
[6] = Toxicity in BALB/c mouse assessed as weight change of kidney at 10 to 50 mg/kg, po for 5 days a week for 2 weeks; format: organism-based; details: in vivo, 336 h, dose 10-50 mg/kg; method in brief: as §1
[7] = Toxicity in BALB/c mouse allografted with mouse 67NR cells assessed as effect on erythrocyte count at 50 mg/kg, po for 5 days a week; format: organism-based; details: in vivo, 168 h, time 1 weeks
[8] = Toxicity in BALB/c mouse allografted with mouse 67NR cells assessed as enlarged liver at 50 mg/kg, po for 5 days a week; format: organism-based; details: in vivo, 168 h, time 1 weeks
[9] = Toxicity in BALB/c mouse allografted with mouse 67NR cells assessed as decrease in spleen weight at 50 mg/kg, po for 5 days a week; format: organism-based; details: in vivo, 168 h, time 1 weeks
[10] = Toxicity in BALB/c mouse assessed as macroscopic changes in spleen at 10 to 50 mg/kg, po for 5 days a week for 2 weeks; format: organism-based; details: in vivo, 336 h, dose 10-50 mg/kg; method in brief: as §1
[11] = Toxicity in BALB/c mouse assessed as macroscopic changes in liver at 10 to 50 mg/kg, po for 5 days a week for 2 weeks; format: organism-based; details: in vivo, 336 h, dose 10-50 mg/kg; method in brief: as §1
[12] = Toxicity in BALB/c mouse allografted with mouse 67NR cells assessed as decrease in lymphocyte count at 50 mg/kg, po for 5 days a week; format: organism-based; details: in vivo, 168 h, time 1 weeks
[13] = Toxicity in BALB/c mouse assessed as body weight loss at 10 to 50 mg/kg, po for 5 days a week for 2 weeks; format: organism-based; details: in vivo, 336 h, dose 10-50 mg/kg; method in brief: as §1
[14] = Toxicity in BALB/c mouse assessed as macroscopic changes in intestines at 10 to 50 mg/kg, po for 5 days a week for 2 weeks; format: organism-based; details: in vivo, 336 h, dose 10-50 mg/kg; method in brief: as §1
[15] = Toxicity in BALB/c mouse allografted with mouse 67NR cells assessed as increase in alanine aminotransferase levels in plasma at 50 mg/kg, po for 5 days a week; format: organism-based; details: in vivo, 168 h, time 1 weeks
[16] = Toxicity in BALB/c mouse allografted with mouse 67NR cells assessed as body weight loss at 50 mg/kg, po for 5 days a week and measured 3 times a week relative to control; format: organism-based; details: in vivo, 168 h, time 1 weeks
[17] = (§2) In vivo inhibition of STS in BALB/c mouse allografted with mouse 67NR cells assessed as residual enzyme activity in tumor lysates using [3H]E1S as substrate at 50 mg/kg, po for 5 days a week followed by incubation of tumor lysates with [3H]E1S for 3 hrs by radioisotope enzymatic assay (reference value: 100%); format: functional, Neoplasm; details: time 1 weeks
[18] = Toxicity in BALB/c mouse allografted with mouse 67NR cells assessed as increase in granulocyte count at 50 mg/kg, po for 5 days a week; format: organism-based; details: in vivo, 168 h, time 1 weeks
[19] = Toxicity in BALB/c mouse assessed as weight change of spleen at 10 to 50 mg/kg, po for 5 days a week for 2 weeks; format: organism-based; details: in vivo, 336 h, dose 10-50 mg/kg; method in brief: as §1
[20] = Toxicity in BALB/c mouse allografted with mouse 67NR cells assessed as effect on hemoglobin levels at 50 mg/kg, po for 5 days a week; format: organism-based; details: in vivo, 168 h, time 1 weeks
[21] = Toxicity in BALB/c mouse assessed as maximum tolerated dose administered orally for 5 days a week; details: in vivo, route po, time 1 weeks
Method in brief: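 Female Balb/c mice, three per dose, were dosed per os, starting at 10 mg/kg/day and then at 20 and 50 mg/kg, 5 days a week for 2 weeks. Body weight and general health were followed. At autopsy, liver, kidney and spleen were weighed and examined macroscopically.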

[22] = Toxicity in BALB/c mouse allografted with mouse 67NR cells assessed as effect on hematocrit levels at 50 mg/kg, po for 5 days a week; format: organism-based; details: in vivo, 168 h, time 1 weeks
[23] = Toxicity in BALB/c mouse assessed as weight change of liver at 10 to 50 mg/kg, po for 5 days a week for 2 weeks; format: organism-based; details: in vivo, 336 h, dose 10-50 mg/kg; method in brief: as §1
Steryl-sulfatase = target: T1, Steryl-sulfatase (Homo sapiens, UniProt P08842); assay: Inhibition of human placental STS using [3H]E1S as substrate incubated for 3 hrs by radioisotope enzymatic assay; format: tissue-based, Placenta
T1 sequence (P08842 whole entry): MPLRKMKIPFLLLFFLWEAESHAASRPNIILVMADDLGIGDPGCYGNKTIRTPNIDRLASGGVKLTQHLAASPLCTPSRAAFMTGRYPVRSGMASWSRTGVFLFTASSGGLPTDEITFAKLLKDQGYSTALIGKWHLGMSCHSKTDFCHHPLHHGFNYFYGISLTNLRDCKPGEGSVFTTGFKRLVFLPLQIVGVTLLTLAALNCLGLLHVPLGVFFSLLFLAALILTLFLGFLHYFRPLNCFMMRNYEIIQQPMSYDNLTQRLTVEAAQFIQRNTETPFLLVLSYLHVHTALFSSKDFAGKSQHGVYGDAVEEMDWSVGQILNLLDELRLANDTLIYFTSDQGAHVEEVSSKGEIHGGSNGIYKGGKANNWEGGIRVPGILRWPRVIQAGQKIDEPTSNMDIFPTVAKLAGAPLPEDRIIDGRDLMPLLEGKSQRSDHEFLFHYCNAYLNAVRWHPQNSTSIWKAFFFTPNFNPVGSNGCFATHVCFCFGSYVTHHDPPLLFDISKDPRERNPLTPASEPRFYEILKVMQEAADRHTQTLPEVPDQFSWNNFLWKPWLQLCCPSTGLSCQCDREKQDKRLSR
Method in brief: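 Purified placental STS, 5 U (1 U hydrolyses 100 μM NPS in 1 h at 37 °C), incubated with [3H]E1S (3 nM, 4 × 10⁴ Bq) and inhibitor in 20 mM Tris-HCl pH 7.4 for 3 h at 37 °C. The hydrolysis product was extracted into toluene and counted. Results are expressed as residual STS activity (%) from triplicate runs.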

Mus musculus = assay: In vivo inhibition of STS in BALB/c mouse allografted with mouse 67NR cells assessed as reduction in estradiol level in plasma at 50 mg/kg, po administered 5 days a week by ELISA; format: functional, organism-based; details: time 1.0 weeks
[24] = Toxicity in BALB/c mouse allografted with mouse 67NR cells assessed as increase in blood urea levels at 50 mg/kg, po for 5 days a week; format: organism-based; details: in vivo, 168 h, time 1 weeks
[25] = as §2, with “in liver” for “in tumor”; format: functional; details: time 1 weeks
[26] = target: T2, Steryl-sulfatase (Homo sapiens) (UniProt P08842); assay: Inhibition of STS in human MCF7 cells assessed as residual enzyme activity using [3H]E1S as substrate at 100 nM incubated for 20 hrs by radioisotope cellular assay relative to control; format: cell-based
T2 sequence (whole entry): T1 sequence (P08842 whole entry)
Method in brief: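 MCF-7 cells were grown in DMEM with 10% FBS to 80% confluence, then seeded at 1 × 10⁵ cells/well. Cells were incubated 20 h at 37 °C, 5% CO₂, in serum-free medium with [³H]E1S (3 nM, 4 × 10⁴ Bq), with or without inhibitor at 100, 10 or 1 nM. The hydrolysis product in the collected medium was extracted into toluene and counted by scintillation. Run in triplicate.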

[27] = Antitumor activity against mouse 67NR cells allografted in BALB/c mouse assessed as tumor growth inhibition at 50 mg/kg, po for 5 days a week and measured 3 times a week relative to control; format: functional; details: 168 h, time 1 weeks, read-out: TGI
Method in brief: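 Female BALB/c mice, 7–8 weeks old, received 1.5 × 10⁵ 67NR cells in 0.05 mL Hanks fluid into the mammary fat pad. At about 50 mm³ average tumor volume, mice were randomized to six groups of nine. Dosing was 50 mg/kg b.w. orally, 5 days a week, for 17 days of observation. Tumor volume was measured three times weekly. TGI was calculated from tumor volume versus the control group, using one-way ANOVA with Dunnett test.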

| SMILES | Activity [1] | Activity [2] | Activity [3] | Activity [5] | Activity [6] | Activity [7] | Activity [8] | Activity [9] | Activity [10] | Activity [11] | Activity [12] | Activity [13] | Activity [14] | Activity [17] [%] | Activity [18] | Activity [19] | Activity [20] | MTD at 168 h [21] [mg/kg] | Activity [22] | Activity [23] | also measured |
| --- | --- | --- | --- | --- | --- | --- | --- | --- | --- | --- | --- | --- | --- | --- | --- | --- | --- | --- | --- | --- | --- |
| NS(=O)(=O)Oc1ccc(-c2cn(-c3cc(F)cc(F)c3)nn2)cc1 | Toxic | Toxic | Non-Toxic | Non-Toxic | Non-Toxic | Non-Toxic | Toxic | Toxic | Non-Toxic | Non-Toxic | Toxic | Non-Toxic | Non-Toxic | 1.3 | Toxic | Non-Toxic | Non-Toxic | 50 | Non-Toxic | Non-Toxic | Activity [4]: Toxic; Activity [15]: Toxic; Activity [16]: 4.5%; IC50 (Steryl-sulfatase): 0.0368 µM; inhibition (Mus musculus): Active; Activity [24]: Toxic; Activity [25]: 10.1% |
| NS(=O)(=O)Oc1ccc(-c2cn(-c3cccc(F)c3)nn2)cc1 | Toxic | Toxic | Non-Toxic | Non-Toxic | Non-Toxic | Non-Toxic | Toxic | Toxic | Non-Toxic | Non-Toxic | Toxic | Non-Toxic | Non-Toxic | 5.2 | Toxic | Non-Toxic | Non-Toxic | 50 | Non-Toxic | Non-Toxic | Activity [15]: Toxic; Activity [16]: 4.5%; inhibition (Mus musculus): Active; Activity [24]: Toxic; Activity [25]: 13.6% |
| NS(=O)(=O)Oc1ccc(-c2cn(-c3ccc(C(F)(F)F)cc3)nn2)cc1 |  |  |  |  |  |  |  |  |  |  |  |  |  |  |  |  |  |  |  |  | Activity [26]: 2.9% |
| NS(=O)(=O)Oc1ccc(-c2cn(-c3cccc(C(F)(F)F)c3)nn2)cc1 |  |  |  |  |  |  |  |  |  |  |  |  |  |  |  |  |  |  |  |  | Activity [26]: 1.3% |
| NS(=O)(=O)Oc1ccc(-c2cn(-c3ccc(F)cc3C(F)(F)F)nn2)cc1 |  |  |  |  |  |  |  |  |  |  |  |  |  |  |  |  |  |  |  |  | Activity [26]: 2.4% |
| NS(=O)(=O)Oc1ccc(-c2cn(-c3cc(Cl)cc(Cl)c3)nn2)cc1 | Toxic | Toxic | Non-Toxic | Non-Toxic | Non-Toxic | Non-Toxic | Toxic | Toxic | Non-Toxic | Non-Toxic | Toxic | Non-Toxic | Non-Toxic | 5.1 | Toxic | Non-Toxic | Non-Toxic | 50 | Non-Toxic | Non-Toxic | inhibition in vivo at 50 mg/kg [27]: 51%; inhibition (Mus musculus): Active; Activity [24]: Toxic; Activity [25]: 14.5% |
| NS(=O)(=O)Oc1ccc(-c2cn(-c3cccc(Cl)c3)nn2)cc1 | Toxic | Toxic | Non-Toxic | Non-Toxic | Non-Toxic | Non-Toxic | Non-Toxic | Toxic | Non-Toxic | Non-Toxic | Toxic | Non-Toxic | Non-Toxic | 5.8 | Toxic | Non-Toxic | Non-Toxic | 50 | Non-Toxic | Non-Toxic | inhibition (Mus musculus): Active; Activity [24]: Toxic; Activity [25]: 12.1% |
